From ChEMBL document CHEMBL2424628, “Discovery of potent and selective nonsteroidal indazolyl amide glucocorticoid receptor agonists” (Bioorg Med Chem Lett, 2013) come the findings set out here.

By EC50 is commonly meant the concentration giving half of the maximal effect. The term Ki denotes the equilibrium dissociation constant of an inhibitor or competing ligand from its target. The low end stands for higher affinity, the high end for lower affinity.

Assay [1] concerns the target T1, Glucocorticoid receptor (Homo sapiens) (UniProt P04150).
T1 sequence (whole entry): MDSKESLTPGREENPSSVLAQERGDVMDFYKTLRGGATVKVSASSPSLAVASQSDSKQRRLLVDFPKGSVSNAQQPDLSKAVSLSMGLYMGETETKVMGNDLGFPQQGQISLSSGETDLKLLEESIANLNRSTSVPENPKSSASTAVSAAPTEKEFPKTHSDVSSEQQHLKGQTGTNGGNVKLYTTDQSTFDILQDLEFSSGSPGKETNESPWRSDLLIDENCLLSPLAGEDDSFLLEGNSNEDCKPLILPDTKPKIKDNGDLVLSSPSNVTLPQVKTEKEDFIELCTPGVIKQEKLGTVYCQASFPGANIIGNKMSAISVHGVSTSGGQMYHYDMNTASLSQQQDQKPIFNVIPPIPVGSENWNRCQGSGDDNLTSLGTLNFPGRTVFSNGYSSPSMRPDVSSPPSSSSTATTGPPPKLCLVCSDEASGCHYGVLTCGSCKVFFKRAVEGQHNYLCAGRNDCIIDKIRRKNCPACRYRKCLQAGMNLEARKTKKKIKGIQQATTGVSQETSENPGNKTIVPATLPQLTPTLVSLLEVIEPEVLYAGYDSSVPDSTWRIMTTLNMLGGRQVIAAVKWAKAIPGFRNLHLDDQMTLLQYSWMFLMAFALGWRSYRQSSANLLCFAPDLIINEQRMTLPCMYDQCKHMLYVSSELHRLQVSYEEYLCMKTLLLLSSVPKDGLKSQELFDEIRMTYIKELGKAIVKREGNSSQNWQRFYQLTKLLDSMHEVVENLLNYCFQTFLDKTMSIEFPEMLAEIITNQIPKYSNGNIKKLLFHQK
As to the kind of experiment: Agonist activity at glucocorticoid receptor in human A549 cells assessed as inhibition of PMA-induced AP-1 activation by luciferase reporter gene assay relative to dexamethasone. It is filed as cell-based. A digest of the protocol:
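A549 lung epithelial cells stably carrying a luciferase reporter with 5 copies of the AP-1 response element; AP-1 induced with PMA (15 ng/ml). Compound inhibition of induction read as decreased luciferase. […] Means of two or more experiments in triplicate.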

Assay [2] has as its target T2, Glucocorticoid receptor (Homo sapiens, UniProt P04150).
T2 sequence (P04150 whole entry): T1 sequence (whole entry)
As to the kind of experiment: Agonist activity at glucocorticoid receptor in human A549 cells assessed as inhibition of PMA-induced AP-1 activation by luciferase reporter gene assay. It is filed as cell-based. For orientation: In a reporter assay the amount or activity of a reporter protein is the signal.

Assay [3] has as its target T2, Glucocorticoid receptor. As to the kind of experiment: Binding affinity to glucocorticoid receptor (unknown origin) by fluorescence polarization assay. A general note: In fluorescence polarisation assays a small probe gives low polarisation when free and higher when bound to something large.
In assay [4] the target is T2, Glucocorticoid receptor. As to the kind of experiment: Transactivation of glucocorticoid receptor ligand binding domain (unknown origin) transfected in human HeLa cells assessed as activation of NP-1 by GAL4 luciferase reporter gene assay. It is filed as cell-based.
Assay [5] concerns the target T2, Glucocorticoid receptor. As to the kind of experiment: Agonist activity at glucocorticoid receptor in human A549 cells assessed as inhibition of IL-1beta-induced NF-kappaB dependent E-selectin activation by luciferase reporter gene assay. It is filed as cell-based.
In assay [6] the target is T1, Glucocorticoid receptor (Homo sapiens). As to the kind of experiment: Transactivation of glucocorticoid receptor ligand binding domain (unknown origin) transfected in human HeLa cells assessed as activation of NP-1 by GAL4 luciferase reporter gene assay relative to dexamethasone. It is filed as cell-based. A digest of the protocol:
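HeLa line (NP-1) stably transfected with a GR ligand binding domain chimera in a GAL4 luciferase reporter system, run in agonist mode. Direct GR-LBD activation read as increased luciferase activity. Means of two or more experiments in triplicate.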

Assay [7] shares this target. As to the kind of experiment: Agonist activity at glucocorticoid receptor in human A549 cells assessed as inhibition of IL-1beta-induced NF-kappaB dependent E-selectin activation by luciferase reporter gene assay relative to dexamethasone. It is filed as cell-based.

For `CC(C)(Cc1ccc2c(cnn2-c2ccc(F)cc2)c1)C(=O)Nc1nncs1`, in assay [1], the Efficacy was determined as 36%. For the same compound, at Glucocorticoid receptor [2], the concentration giving a half-maximal response (EC50) turned out to be 4320 nM.
Compound `CC(C)(C(=O)Nc1nncs1)[C@@H](c1ccccc1)c1ccc2c(cnn2-c2cccnc2)c1` showed an inhibitory constant (Ki) on Glucocorticoid receptor [3] of 0.9 nM. For the same compound, the results for the EC50 at Glucocorticoid receptor [4], on Glucocorticoid receptor [5] and on Glucocorticoid receptor [2] were 132 nM, 19 nM and 19 nM, respectively. Further, the Efficacy in assay [1] came to 74%; in assay [6], 57%; in assay [7], 77%.
`CC(C)(C(=O)Nc1nncs1)[C@H](c1ccccc1)c1ccc2c(cnn2-c2cccnc2)c1` displayed a Ki on Glucocorticoid receptor [3] of 4 nM. In addition, the EC50 is over 10000 nM on Glucocorticoid receptor [4], 185 nM on Glucocorticoid receptor [5] and 349 nM on Glucocorticoid receptor [2]. Also, the results for the Efficacy in assay [1] and in assay [7] were 58% and 35%, respectively.
Compound `CC(C)(C(=O)Nn1nccn1)C(c1ccccc1)c1ccc2c(cnn2-c2ccc(F)cc2)c1` (racemic) gave a Ki at Glucocorticoid receptor [3] of 11 nM. For the same compound, in assay [1], the Efficacy amounted to 73%. On Glucocorticoid receptor [2], the EC50 was 17 nM.
With `CC(C)(C(=O)Nn1ncnn1)C(c1ccccc1)c1ccc2c(cnn2-c2ccc(F)cc2)c1` (racemic), at Glucocorticoid receptor [3], affinity was put at a Ki of 17 nM. For the same compound, the EC50 on Glucocorticoid receptor [2] is over 10000 nM.
On to `Cc1cnc(NC(=O)C(C)(C)C(c2ccccc2)c2ccc3c(cnn3-c3ccc(F)cc3)c2)s1` (racemic), for which the Efficacy in assay [1] worked out at 48%. Moreover, the EC50 on Glucocorticoid receptor [2] stood at 49 nM.
For `Cc1nnc(NC(=O)C(C)(C)C(c2ccccc2)c2ccc3c(cnn3-c3ccc(F)cc3)c2)s1` (racemic), in that order: 56% and 141 nM.
In the case of `CC(C)(C(=O)Nc1nncs1)C(c1ccccc1)c1ccc2c(cnn2CCCO)c1` (racemic), the affinity on Glucocorticoid receptor [3], expressed as Ki, was 17 nM. The Efficacy in assay [1] worked out at 45%. Further, the concentration giving a half-maximal response (EC50) at Glucocorticoid receptor [2] came out at 1020 nM.
As to `CC(C)(C(=O)Nc1nncs1)C(c1ccccc1)c1ccc2c(cnn2Cc2ccccc2)c1` (racemic), the Efficacy in assay [1] is 62%. Further, the half-maximal effective concentration (EC50) on Glucocorticoid receptor [2] is 1930 nM.
Compound `CC(C)(C(=O)Nc1nncs1)C(c1ccccc1)c1ccc2c(cnn2CCc2ccccc2)c1` (racemic) registered an inhibition constant (Ki) on Glucocorticoid receptor [3] of 46 nM. In addition, the Efficacy in assay [1] is under 30%. For the same compound, the 50% effective concentration (EC50) on Glucocorticoid receptor [2] was over 10000 nM.
For the compound `CCC(c1ccc2c(cnn2-c2ccc(F)cc2)c1)C(C)(C)C(=O)Nc1nccs1` (racemic), in assay [1], the Efficacy was found to be 62%. For the same compound, at Glucocorticoid receptor [2], the EC50 amounted to 87 nM.
On the same counts, the results for `CC(C)C(c1ccc2c(cnn2-c2ccc(F)cc2)c1)C(C)(C)C(=O)Nc1nncs1` (racemic) are 29% and 81 nM.
On the same counts, the results for `CC(C)(C(=O)Nc1nncs1)C(Cc1ccccc1)c1ccc2c(cnn2-c2ccc(F)cc2)c1` (racemic) are 37% and 705 nM.
On the same counts, the results for `CC(C)(C(=O)Nc1nccs1)C(c1ccc2c(cnn2-c2ccc(F)cc2)c1)C1CCCC1` (racemic) are 47% and 82 nM.
The compound `CC(C)(C(=O)Nc1nccs1)C(c1ccc2c(cnn2-c2ccc(F)cc2)c1)C1CCCCC1` (racemic) returned a Ki at Glucocorticoid receptor [3] of 18 nM. For the same compound, the Efficacy in assay [1] stood at 55%. For the same compound, on Glucocorticoid receptor [2], the EC50 was 66 nM.
For `CC(C)(C(=O)Nc1ccsc1)C(c1ccccc1)c1ccc2c(cnn2-c2ccc(F)cc2)c1` (racemic), the Efficacy in assay [1] was found to be 68%. The concentration for a half-maximal effect (EC50) on Glucocorticoid receptor [2] was found to be 73 nM.
Regarding `CC(C)(C(=O)Nc1nncs1)C(c1ccccc1)c1ccc2c(cnn2-c2ccc(Cl)cc2)c1` (racemic), the EC50 on Glucocorticoid receptor [4] worked out at 256 nM; on Glucocorticoid receptor [5] it was 10 nM; at Glucocorticoid receptor [2], 23 nM. The Efficacy in assay [1] turned out to be 96%; in assay [6], 55%; in assay [7], 84%.
As for `CC(C)(C(=O)Nc1nncs1)C(c1ccccc1)c1ccc2c(cnn2-c2ccc(Br)cc2)c1` (racemic), the Efficacy in assay [1] is under 30%. Moreover, the half-maximal effective concentration (EC50) at Glucocorticoid receptor [2] was 956 nM.
For `CC(C)(C(=O)Nc1nncs1)C(c1ccccc1)c1ccc2c(cnn2-c2ccccn2)c1` (racemic), in that order: 62% and 127 nM.
For the compound `COc1cccc(-n2ncc3cc(C(c4ccccc4)C(C)(C)C(=O)Nc4nncs4)ccc32)c1` (racemic), the EC50 at Glucocorticoid receptor [4] was over 10000 nM; at Glucocorticoid receptor [2], 1200 nM. The Efficacy in assay [1] and in assay [6] was under 30% each time.
Regarding `COc1ccc(-n2ncc3cc(C(c4ccccc4)C(C)(C)C(=O)Nc4nncs4)ccc32)cc1` (racemic), the EC50 on Glucocorticoid receptor [4] is over 10000 nM; at Glucocorticoid receptor [5], 143 nM; at Glucocorticoid receptor [2] it was 56 nM. The values for the Efficacy in assay [1], in assay [6] and in assay [7] were 76%, under 30% and 62%, respectively.
Turning to `CC(C)(C(=O)Nc1nncs1)C(c1ccccc1)c1ccc2c(cnn2-c2ccc(O)cc2)c1` (racemic), the values for the EC50 on Glucocorticoid receptor [4], at Glucocorticoid receptor [5] and on Glucocorticoid receptor [2] were over 10000 nM, over 5000 nM and 271 nM, respectively. Moreover, the results for the Efficacy in assay [1], in assay [6] and in assay [7] were 69%, under 30% and under 30%, respectively.
In the case of `CC(C)Cn1ncc2cc(C(c3ccccc3)C(C)(C)C(=O)Nc3nncs3)ccc21` (racemic), the EC50 at Glucocorticoid receptor [4] was over 10000 nM; at Glucocorticoid receptor [5] it was 1820 nM; at Glucocorticoid receptor [2], 114 nM. Further, the Efficacy in assay [1] is 76%; in assay [6], under 30%; in assay [7], 77%.
As to `CC(C)(C(=O)Nc1nncs1)C(c1ccccc1)c1ccc2c(cnn2CCO)c1` (racemic), the Efficacy in assay [1] is 32%; in assay [7] it was 27%. Besides, the 50% effective concentration (EC50) was determined as 1050 nM at Glucocorticoid receptor [5] and 550 nM at Glucocorticoid receptor [2].
As for `CC(C)(C(=O)Nc1nncs1)C(c1ccccc1)c1ccc2c(cnn2-c2ccccc2)c1` (racemic), in assay [1], the Efficacy turned out to be 73%. Also, the EC50 at Glucocorticoid receptor [2] worked out at 20 nM.
At Glucocorticoid receptor [3], `CC(C)(C(=O)Nc1nncs1)C(c1ccccc1)c1ccc2c(cnn2-c2ccc(F)cc2)c1` (racemic) came in with an inhibition constant (Ki) of 18 nM. Moreover, the Efficacy in assay [1] turned out to be 81%. Besides, the EC50 on Glucocorticoid receptor [2] turned out to be 23 nM.
Take `CC(C)(C(=O)Nc1nccs1)C(c1ccccc1)c1ccc2c(cnn2-c2ccc(F)cc2)c1` (racemic): the inhibition constant (Ki) at Glucocorticoid receptor [3] is 15 nM. Further, the Efficacy in assay [1] is 79%. For the same compound, the EC50 at Glucocorticoid receptor [2] worked out at 4.1 nM.
Consider `CC(C)(C(=O)Nc1nccs1)C(c1ccncc1)c1ccc2c(cnn2-c2ccc(F)cc2)c1` (racemic), for which the Efficacy in assay [1] turned out to be 60%.
In the case of `CC(C)(C(=O)Nc1nncs1)C(c1ccccc1)c1ccc2c(cnn2C2CCCCCC2)c1` (racemic), the Efficacy came to 85% in assay [1], 60% in assay [6] and 86% in assay [7].
On to `CC(C)CC(c1ccc2c(cnn2-c2ccc(F)cc2)c1)C(C)(C)C(=O)Nc1nncs1` (racemic), for which the Efficacy in assay [1] was 60%.
`CC(C)n1ncc2cc(C(c3ccccc3)C(C)(C)C(=O)Nc3nncs3)ccc21` (racemic): the values for the Efficacy in assay [1], in assay [6] and in assay [7] were 82%, under 30% and 44%, respectively.
In the case of `Cc1csc(NC(=O)C(C)(C)C(c2ccccc2)c2ccc3c(cnn3-c3ccc(F)cc3)c2)n1` (racemic), the Efficacy in assay [1] was 74%.
As for `CC(C(=O)Nc1nncs1)C(c1ccccc1)c1ccc2c(cnn2-c2ccc(F)cc2)c1` (single isomer, unassigned; diastereomer 1), in assay [1], the Efficacy was 42%.
For `CC(C(=O)Nc1nncs1)[C@@H](c1ccccc1)c1ccc2c(cnn2-c2ccc(F)cc2)c1` (single isomer, unassigned; diastereomer 2), the Efficacy in assay [1] amounted to 103%; in assay [6], 76%.
On the same counts, the results for `CC(C(=O)Nc1nncs1)[C@@H](c1ccccc1)c1ccc2c(cnn2-c2ccc(F)cc2)c1` (single isomer, unassigned; diastereomer 3) are 106% and 122%.
On the same counts, the results for `CC(C(=O)Nc1nncs1)C(c1ccccc1)c1ccc2c(cnn2-c2ccc(F)cc2)c1` (single isomer, unassigned; diastereomer 4) are 89% and 100%.
